Test results: ChEMBL document CHEMBL5058577, “EUbOPEN Chemogenomics Library 2 (Multiplex)” (2022)

Test system: Fibroblast
Assay: Multiplex assay against human fibroblast
Assay type: toxicity, cell-based
How it was run: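 At seeding, live cells were stained with Hoechst33342, BioTracker Green Microtubule Cytoskeleton Dye, MitoTracker Red and Annexin V Alexa Fluor 680. After compound addition they were imaged on a CQ1 microscope at 37°C and 5% CO2, and CellPathfinder machine-learning gating sorted them into Hoechst high-intensity objects or normal cells, with normal cells further split into healthy, pyknosed or fragmented nuclei and pyknosed cells into mitotic or apoptotic. Tubulin, mitochondrial-mass and membrane-permeability phenotypes are given as per cents of cells with healthy nuclei.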

[1] = 12 h, 1 µM, compound concentration 1 uM, replicate 1
[2] = 12 h, 1 µM, compound concentration 1 uM, replicate 2
[3] = 12 h, 10 µM, compound concentration 10 uM, replicate 1
[4] = 12 h, 10 µM, compound concentration 10 uM, replicate 2
[5] = 24 h, 1 µM, compound concentration 1 uM, replicate 1
[6] = 24 h, 1 µM, compound concentration 1 uM, replicate 2
[7] = 24 h, 10 µM, compound concentration 10 uM, replicate 1
[8] = 24 h, 10 µM, compound concentration 10 uM, replicate 2
[9] = 48 h, 1 µM, compound concentration 1 uM, replicate 1
[10] = 48 h, 1 µM, compound concentration 1 uM, replicate 2
[11] = 48 h, 10 µM, compound concentration 10 uM, replicate 1
[12] = 48 h, 10 µM, compound concentration 10 uM, replicate 2

Question: Which “Population Apoptotic (%)” value [1] does the source give for CC(C)(C)c1ccc(CSc2cnn(C(C)(C)C)c(=O)c2Cl)cc1 [PYRIDABEN] here?
Answer: 46%

Question: And the “Population Fragmented Nuclei (%)” value [1]?
Answer: 15%

Question: What about the “Population Healthy Nuclei (%)” value [1] of the same compound?
Answer: 66%

Question: What about the “Population Hoechst High Intensity Objects (%)” value [1] of the same compound?
Answer: 1%

Question: And the “Population Membrane Permeable-Phenotype (%)” value [1]?
Answer: 3%

Question: And the “Population Mitochondria Different-Phenotype (%)” value [1]?
Answer: 1%

Question: And the “Population Mitotic Cells (%)” value [1]?
Answer: 53%

Question: What about the “Population Normal (%)” value [1] of the same compound?
Answer: 98%

Question: And the “Population Pyknosed Nuclei (%)” value [1]?
Answer: 17%

Question: And the “Population Tubulin-Different-Phenotype (%)” value [1]?
Answer: 28%

Question: And the “Total Cell Count” value [1]?
Answer: 148

Question: And the “Population Apoptotic (%)” value [2]?
Answer: 44%

Question: What about the “Population Fragmented Nuclei (%)” value [2] of the same compound?
Answer: 27%

Question: And the “Population Healthy Nuclei (%)” value [2]?
Answer: 47%

Question: What about the “Population Hoechst High Intensity Objects (%)” value [2] of the same compound?
Answer: 4%

Question: What about the “Population Membrane Permeable-Phenotype (%)” value [2] of the same compound?
Answer: 12%

Question: What about the “Population Mitochondria Different-Phenotype (%)” value [2] of the same compound?
Answer: 7%

Question: And the “Population Mitotic Cells (%)” value [2]?
Answer: 55%

Question: What about the “Population Normal (%)” value [2] of the same compound?
Answer: 95%

Question: What about the “Population Pyknosed Nuclei (%)” value [2] of the same compound?
Answer: 25%

Question: And the “Population Tubulin-Different-Phenotype (%)” value [2]?
Answer: 57%

Question: And the “Total Cell Count” value [2]?
Answer: 142

Question: And the “Population Apoptotic (%)” value [3]?
Answer: 25%

Question: And the “Population Fragmented Nuclei (%)” value [3]?
Answer: 11%

Question: And the “Population Healthy Nuclei (%)” value [3]?
Answer: 68%

Question: What about the “Population Hoechst High Intensity Objects (%)” value [3] of the same compound?
Answer: 4%

Question: And the “Population Membrane Permeable-Phenotype (%)” value [3]?
Answer: 2%

Question: And the “Population Mitochondria Different-Phenotype (%)” value [3]?
Answer: 5%

Question: And the “Population Mitotic Cells (%)” value [3]?
Answer: 74%

Question: What about the “Population Normal (%)” value [3] of the same compound?
Answer: 95%

Question: And the “Population Pyknosed Nuclei (%)” value [3]?
Answer: 20%

Question: And the “Population Tubulin-Different-Phenotype (%)” value [3]?
Answer: 35%

Question: What about the “Total Cell Count” value [3] of the same compound?
Answer: 139

Question: What about the “Population Apoptotic (%)” value [4] of the same compound?
Answer: 47%

Question: And the “Population Fragmented Nuclei (%)” value [4]?
Answer: 25%

Question: What about the “Population Healthy Nuclei (%)” value [4] of the same compound?
Answer: 49%

Question: And the “Population Hoechst High Intensity Objects (%)” value [4]?
Answer: 1%

Question: And the “Population Membrane Permeable-Phenotype (%)” value [4]?
Answer: 12%

Question: What about the “Population Mitochondria Different-Phenotype (%)” value [4] of the same compound?
Answer: 4%

Question: What about the “Population Mitotic Cells (%)” value [4] of the same compound?
Answer: 52%

Question: And the “Population Normal (%)” value [4]?
Answer: 98%

Question: What about the “Population Pyknosed Nuclei (%)” value [4] of the same compound?
Answer: 25%

Question: And the “Population Tubulin-Different-Phenotype (%)” value [4]?
Answer: 54%

Question: What about the “Total Cell Count” value [4] of the same compound?
Answer: 136

Question: And the “Population Apoptotic (%)” value [5]?
Answer: 35%

Question: And the “Population Fragmented Nuclei (%)” value [5]?
Answer: 17%

Question: What about the “Population Healthy Nuclei (%)” value [5] of the same compound?
Answer: 71%

Question: And the “Population Hoechst High Intensity Objects (%)” value [5]?
Answer: 0%

Question: And the “Population Membrane Permeable-Phenotype (%)” value [5]?
Answer: 0%

Question: And the “Population Mitochondria Different-Phenotype (%)” value [5]?
Answer: 2%

Question: And the “Population Mitotic Cells (%)” value [5]?
Answer: 64%

Question: What about the “Population Normal (%)” value [5] of the same compound?
Answer: 99%

Question: What about the “Population Pyknosed Nuclei (%)” value [5] of the same compound?
Answer: 11%

Question: What about the “Population Tubulin-Different-Phenotype (%)” value [5] of the same compound?
Answer: 20%

Question: What about the “Total Cell Count” value [5] of the same compound?
Answer: 148

Question: What about the “Population Apoptotic (%)” value [6] of the same compound?
Answer: 36%

Question: And the “Population Fragmented Nuclei (%)” value [6]?
Answer: 30%

Question: What about the “Population Healthy Nuclei (%)” value [6] of the same compound?
Answer: 48%

Question: What about the “Population Hoechst High Intensity Objects (%)” value [6] of the same compound?
Answer: 4%

Question: What about the “Population Membrane Permeable-Phenotype (%)” value [6] of the same compound?
Answer: 7%

Question: And the “Population Mitochondria Different-Phenotype (%)” value [6]?
Answer: 8%

Question: What about the “Population Mitotic Cells (%)” value [6] of the same compound?
Answer: 63%

Question: And the “Population Normal (%)” value [6]?
Answer: 95%

Question: What about the “Population Pyknosed Nuclei (%)” value [6] of the same compound?
Answer: 21%

Question: And the “Population Tubulin-Different-Phenotype (%)” value [6]?
Answer: 50%

Question: And the “Population Apoptotic (%)” value [7]?
Answer: 56%

Question: What about the “Population Fragmented Nuclei (%)” value [7] of the same compound?
Answer: 13%

Question: What about the “Population Healthy Nuclei (%)” value [7] of the same compound?
Answer: 62%

Question: What about the “Population Hoechst High Intensity Objects (%)” value [7] of the same compound?
Answer: 2%

Question: And the “Population Membrane Permeable-Phenotype (%)” value [7]?
Answer: 1%

Question: What about the “Population Mitochondria Different-Phenotype (%)” value [7] of the same compound?
Answer: 7%

Question: What about the “Population Mitotic Cells (%)” value [7] of the same compound?
Answer: 43%

Question: And the “Population Normal (%)” value [7]?
Answer: 97%

Question: What about the “Population Pyknosed Nuclei (%)” value [7] of the same compound?
Answer: 23%

Question: What about the “Population Tubulin-Different-Phenotype (%)” value [7] of the same compound?
Answer: 40%

Question: And the “Total Cell Count” value [7]?
Answer: 139

Question: What about the “Population Apoptotic (%)” value [8] of the same compound?
Answer: 54%

Question: And the “Population Fragmented Nuclei (%)” value [8]?
Answer: 28%

Question: And the “Population Healthy Nuclei (%)” value [8]?
Answer: 48%

Question: What about the “Population Hoechst High Intensity Objects (%)” value [8] of the same compound?
Answer: 0%

Question: What about the “Population Membrane Permeable-Phenotype (%)” value [8] of the same compound?
Answer: 9%

Question: What about the “Population Mitochondria Different-Phenotype (%)” value [8] of the same compound?
Answer: 9%

Question: And the “Population Mitotic Cells (%)” value [8]?
Answer: 45%

Question: What about the “Population Normal (%)” value [8] of the same compound?
Answer: 99%

Question: And the “Population Pyknosed Nuclei (%)” value [8]?
Answer: 22%

Question: And the “Population Tubulin-Different-Phenotype (%)” value [8]?
Answer: 53%

Question: And the “Total Cell Count” value [8]?
Answer: 136

Question: What about the “Population Apoptotic (%)” value [9] of the same compound?
Answer: 50%

Question: And the “Population Fragmented Nuclei (%)” value [9]?
Answer: 27%

Question: And the “Population Healthy Nuclei (%)” value [9]?
Answer: 62%

Question: And the “Population Hoechst High Intensity Objects (%)” value [9]?
Answer: 1%

Question: What about the “Population Membrane Permeable-Phenotype (%)” value [9] of the same compound?
Answer: 0%

Question: And the “Population Mitochondria Different-Phenotype (%)” value [9]?
Answer: 4%

Question: What about the “Population Mitotic Cells (%)” value [9] of the same compound?
Answer: 50%

Question: And the “Population Normal (%)” value [9]?
Answer: 98%

Question: What about the “Population Pyknosed Nuclei (%)” value [9] of the same compound?
Answer: 9%

Question: And the “Population Tubulin-Different-Phenotype (%)” value [9]?
Answer: 28%

Question: What about the “Total Cell Count” value [9] of the same compound?
Answer: 164

Question: What about the “Population Apoptotic (%)” value [10] of the same compound?
Answer: 45%

Question: And the “Population Fragmented Nuclei (%)” value [10]?
Answer: 43%

Question: And the “Population Healthy Nuclei (%)” value [10]?
Answer: 41%

Question: What about the “Population Hoechst High Intensity Objects (%)” value [10] of the same compound?
Answer: 4%

Question: And the “Population Membrane Permeable-Phenotype (%)” value [10]?
Answer: 6%

Question: And the “Population Mitochondria Different-Phenotype (%)” value [10]?
Answer: 15%

Question: What about the “Population Mitotic Cells (%)” value [10] of the same compound?
Answer: 54%

Question: What about the “Population Normal (%)” value [10] of the same compound?
Answer: 95%

Question: And the “Population Pyknosed Nuclei (%)” value [10]?
Answer: 15%

Question: And the “Population Tubulin-Different-Phenotype (%)” value [10]?
Answer: 63%

Question: What about the “Total Cell Count” value [10] of the same compound?
Answer: 153

Question: What about the “Population Apoptotic (%)” value [11] of the same compound?
Answer: 72%

Question: And the “Population Fragmented Nuclei (%)” value [11]?
Answer: 19%

Question: What about the “Population Healthy Nuclei (%)” value [11] of the same compound?
Answer: 62%

Question: And the “Population Hoechst High Intensity Objects (%)” value [11]?
Answer: 4%

Question: And the “Population Membrane Permeable-Phenotype (%)” value [11]?
Answer: 0%

Question: And the “Population Mitochondria Different-Phenotype (%)” value [11]?
Answer: 8%

Question: And the “Population Mitotic Cells (%)” value [11]?
Answer: 28%

Question: And the “Population Normal (%)” value [11]?
Answer: 95%

Question: What about the “Population Pyknosed Nuclei (%)” value [11] of the same compound?
Answer: 18%

Question: And the “Population Tubulin-Different-Phenotype (%)” value [11]?
Answer: 49%

Question: What about the “Total Cell Count” value [11] of the same compound?
Answer: 143

Question: What about the “Population Apoptotic (%)” value [12] of the same compound?
Answer: 63%

Question: And the “Population Fragmented Nuclei (%)” value [12]?
Answer: 36%

Question: What about the “Population Healthy Nuclei (%)” value [12] of the same compound?
Answer: 48%

Question: What about the “Population Hoechst High Intensity Objects (%)” value [12] of the same compound?
Answer: 5%

Question: And the “Population Membrane Permeable-Phenotype (%)” value [12]?
Answer: 8%

Question: And the “Population Mitochondria Different-Phenotype (%)” value [12]?
Answer: 10%

Question: What about the “Population Mitotic Cells (%)” value [12] of the same compound?
Answer: 36%

Question: And the “Population Normal (%)” value [12]?
Answer: 94%

Question: What about the “Population Pyknosed Nuclei (%)” value [12] of the same compound?
Answer: 15%

Question: And the “Population Tubulin-Different-Phenotype (%)” value [12]?
Answer: 58%

Question: And the “Total Cell Count” value [12]?
Answer: 131
